Compound activity deposited in PubChem BioAssay by several laboratories.
NR2E3 ag-1 = NR2E3 (human) agonism; GST-NR2E3/biotin-RetCOR TR-FRET, 1536-well; inhibition of corepressor binding, % at 4.78 µM; actives 0.12% (n = 320,000); AID 2300;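 active = percent inhibition above the cutoff of mean plus 3 SD of all tested compounds, set per screening campaign, cut at about 20% in these data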;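 note: 0% = DMSO wells and 100% = biotin wells as full block of FRET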
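System: GST-tagged NR2E3 plus biotinylated RetCOR corepressor; Buffer or medium: pH 7.5 Tris-based buffer; Probe or stimulus: RetCOR corepressor, biotinylated, 7 nM; Doses: compound at 4.8 µM, single dose; Schedule: 5 h incubation at 4 °C; Technique: time-resolved FRET; Evaluation: percent inhibition of TR-FRET ratio; Replication: one well per compound, singlicate testing.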
NR2E3 ag-2 = activates human NR2E3 receptor. actives 0.35% (n = 360,000). inhibition of corepressor binding, % at 3.98 µM. CHO-S Gal4-NCOR/VP16-NR2E3 two-hybrid, luciferase. AID 602229. Q9Y5X4;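 active = inhibition above the mean of all tested compounds plus 3 SD, cut at about 70% in these data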;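 note: 0% = DMSO with NR2E3 transfected cells and 100% = cells lacking NR2E3 construct; higher means lower luciferase signal from less NR2E3 corepressor binding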
PG9 binder = binds the HIV-1 gp120 antibody PG9; inhibition, % at 6.7 µM; TR-FRET gp120-PG9 antibody binding; actives 0.43% (n = 360,000); in the data active = inhibition above about 8.5%
MC4R barr agon = agonists of human melanocortin 4 receptor (MC4R) beta-arrestin; U2OS MC4R beta-arrestin complementation, luminescence; percent of melanotan II response, DMSO zero; activation, % at 8.9 µM; actives 0.98% (n = 360,000);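 active = activation above a per-plate cutoff, the mean activation of sample wells on that plate plus 3 SD, cut at about 8% in these data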
NR1D1 modulator = modulates human Rev-erb alpha binding to DNA; Rev-erbα–FITC-DNA binding, fluorescence polarization, 90 min; activity, % at 10 µM; actives 0.79% (n = 370,000);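 active = activity above about 14%, limit read from the data; passing the limit was not always enough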;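 note: 0% = DMSO wells with 35 nM protein and 100% = DMSO wells with 750 nM protein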
Target sequence (P20393 whole entry, looked up): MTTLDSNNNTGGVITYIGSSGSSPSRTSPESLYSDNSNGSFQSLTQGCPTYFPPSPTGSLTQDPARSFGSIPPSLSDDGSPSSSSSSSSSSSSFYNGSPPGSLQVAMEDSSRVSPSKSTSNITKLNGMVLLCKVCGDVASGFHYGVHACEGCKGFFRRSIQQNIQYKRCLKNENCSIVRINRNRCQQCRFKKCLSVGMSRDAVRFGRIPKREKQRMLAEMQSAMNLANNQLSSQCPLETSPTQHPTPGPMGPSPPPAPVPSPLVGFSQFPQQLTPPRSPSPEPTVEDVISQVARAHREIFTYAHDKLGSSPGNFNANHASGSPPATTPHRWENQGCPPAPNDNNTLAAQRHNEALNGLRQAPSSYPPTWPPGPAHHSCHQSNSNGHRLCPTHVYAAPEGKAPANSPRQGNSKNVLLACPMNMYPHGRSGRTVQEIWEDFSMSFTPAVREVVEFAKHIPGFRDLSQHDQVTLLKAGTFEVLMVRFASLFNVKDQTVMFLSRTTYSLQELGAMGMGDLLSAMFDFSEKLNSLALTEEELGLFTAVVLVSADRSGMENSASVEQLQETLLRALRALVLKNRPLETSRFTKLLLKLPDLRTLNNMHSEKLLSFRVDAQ
MC4R antagonist = human MC4R antagonism in cAMP assay; P32245; AID 540295; MC4R-expressing cells, MTII-stimulated cAMP, LANCE TR-FRET; actives 0.48% (n = 360,000); inhibition, % at 6.5 µM;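 active = inhibition above its plate's cutoff, the mean of tested wells on that plate plus 3 SD, cut at about 29% in these data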;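 note: 0% = Melanotan II alone and 100% = Melanotan II plus saturating MCL0020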
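Assay system: human MC4R-expressing U2OS cells; reagent: Melanotan II stimulation of cells; dosing: 6.5 µM single dose; timing: compound 30 min, challenge 1 h, detection 1 h; signal: TR-FRET cAMP assay; replicates: one well per compound, no replicates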
NR1D1 mod conf = confirmation of modulators of human Rev-erb alpha DNA binding | shares compounds with NR1D1 modulator | Rev-erb alpha FITC-DNA binding, fluorescence polarization, 90 min | activation, % at 25 µM | actives 61% (n = 3,000) | AID 1259319;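 active = activation at or above a set limit, or at least 3 SD above the negative control mean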;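 note: 0% = 35 nM protein with DMSO and 100% = 750 nM protein high control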
RORg DNA counter = affects RORgamma DNA binding in a Rev-erb alpha counter-screen; AID 1259320; purified RORgamma protein-FITC-DNA binding, fluorescence polarization; actives 8% (n = 910); shares compounds with NR1D1 modulator; IC50, µM;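 active = Compounds whose fitted half-maximal concentration for disrupting protein-DNA binding is below 10 micromolar; the record names Rev-erb in its text, so the target is in doubt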
* = called active by the depositor; nt = not tested or not shown. A selection: hits, their analogues and other compounds. The true share with any hit is near 2.7%.

SMILES	NR2E3 ag-1	NR2E3 ag-2	PG9 binder	MC4R barr agon	NR1D1 modulator	MC4R antagonist	NR1D1 mod conf	others
COc1ccc(CCn2c(-c3ccc(OC)cc3)nc3c(c(=O)c4ccccc4n3C)c2=O)cc1	0	-24	1	-3	50*	8	31*	RORg DNA counter=>40
CC(C)(C)C1CCc2c(sc(NC(=O)c3cc(C4CC4)on3)c2C#N)C1 (centres undefined)	-1	-2	-2	0	3	-6	nt
N#Cc1cnn2c1nc(N1CCCCC1)c1ccccc12	0	16	-2	5	32*	3	3
CCCCOc1ccc(C(=O)N/C(=C\c2ccc(OC)cc2)C(=O)OCc2ccco2)cc1	0	-36	-3	-1	7	6	nt
C=CCSc1nc(N)c(C#N)c(-c2ccc(C)cc2)c1C#N	2	-20	0	1	17	-1	nt
COC(=O)c1c(NC(=O)C2(C)Cc3ccccc3C(=O)O2)sc2c1CCCC2 (centres undefined)	1	16	0	-1	5	5	nt
CCC(C)(C)NC(=O)CN(Cc1ccc2c(c1)OCO2)C(=O)CCC(=O)Nc1nccs1	1	15	-1	-1	-10	-1	nt
Cc1cnc(C(=O)OCC(=O)Nc2ccc(OCc3ccccc3)cc2)cn1	0	-72	1	0	-6	15	nt
COC(=O)c1ccc(N/C=C/C(=O)c2ccc(OC)c(OC)c2)cc1	3	0	-1	5	23*	4	12
COc1ccc(/C=C(\C#N)C(=O)OCC(=O)NCc2ccccc2)cc1	0	2	-2	-1	4	8	nt
CSCC(=O)N1CCC(CCC(=O)NC2CC2)CC1	1	-1	0	0	4	5	nt
COc1cccc(CNC(=O)C[C@H]2CC[C@H]3[C@@H](COc4ccc(NC(=O)c5cccs5)cc4C(=O)N3C)O2)c1	nt	nt	nt	nt	60*	nt	43*	RORg DNA counter=>40
CC(C)Oc1ccc(F)cc1-c1cc(C(=O)Nc2ccccc2)[nH]n1	nt	-30	-1	-1	-6	9	nt
Cn1c(C(=O)NCc2cccs2)cc2c(=O)n(C)c3ccccc3c21	1	-7	-1	1	33*	3	18*
COc1ccc(N2CCN(CC(=O)Nc3ncc(C)s3)CC2)cc1	3	-12	0	0	-3	1	nt
Cc1ccc(S(=O)(=O)N2CCN(C3CC(=O)N(CCc4ccccc4)C3=O)CC2)cc1C (centres undefined)	1	13	1	3	-1	12	nt
Cc1sc2ncnc(SCC(=O)N3c4ccccc4Sc4ccc(Cl)cc43)c2c1C	-6	-15	-3	-1	132*	13	17*
CC(C)N(C(=O)COC(=O)c1ccccc1C(=O)c1ccc(Cl)c([N+](=O)[O-])c1)C(C)C	-2	-22	1	-5	-4	19	nt
CN(C)c1nc(-c2ccccn2)nnc1-c1ccccc1	2	10	5	-2	-6	3	nt
COc1ccccc1-c1nnc(NC(=O)c2ccc3c(c2)OCO3)s1	0	-10	3	-2	55*	-1	10
c1csc(-c2nc(-c3ccc(-c4ccon4)s3)no2)c1	-6	-71	5	-1	21*	-7	11
COc1ccc2nc(C(F)(F)C(F)(F)F)c(C#N)c(N)c2c1	1	12	-2	4	46*	-9	28*
Cc1ccc(C)c(OCc2nnc(NC(=O)c3ccc4c(c3)OCO4)s2)c1	-3	21	1	1	30*	6	10
COc1ccc(NC(=O)c2cc3nc(-c4ccccc4)cc(-c4ccccc4)n3n2)c(OC)c1	3	-21	3	0	21*	6	14
